Laboratory results taken from publication PMC8148075 (Acta Pharmaceutica Sinica. B, 2020).
Peptide text beside a SMILES is read from it. * marks the point of attachment. Cbz = O=C(OCc1ccccc1)*; CH2F = FC*

Experiments:
[1] = system: ECa109 cells; test: Annexin V-FITC/PI flow cytometry apoptosis assay, ECa109; format: cell-based, human; conditions: ECa109, CQ 20 μmol/L alone, 72 h, Fig. 5D
[2] = system: EC9706 cells; test: Annexin V-FITC/PI flow cytometry apoptosis assay, EC9706; format: cell-based, human; conditions: EC9706, CQ 20 μmol/L alone, 72 h, Fig. 5D
[3] = system: LC3B-II, P62, ATG3, ATG5, ATG7; test: Western blot of autophagy proteins in ESCC cells; format: cell-based, human; conditions: ECa109 and EC9706 cells
[4] = system: NRF2, HO-1; test: Western blot of NRF2; format: cell-based, human; conditions: ECa109 and EC9706 cells
[5] = Toxicity evaluation in xenograft mice; format: in vivo, athymic BALB/c male nude mice; conditions: for HCT / HGB / MCH / MCHC / MCV / MPV / PLT / RBC / RDW / WBC: blood of xenograft mice, end of treatment; for Toxicity to nude mice (overall): therapeutic doses: SFN 5 mg/kg, CQ 60 mg/kg i.p. every other day, two weeks
[6] = system: ECa109 cells; test: CCK-8 cell proliferation assay, ECa109; format: cell-based, human; conditions: for IC50: Homo sapiens
Procedure, shortened: (§1)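 Cells were kept in RPMI-1640 with 10% FBS, penicillin and streptomycin at 37 °C and 5% CO2. They were seeded in 96-well plates and exposed to the test compound over graded concentrations (e.g., 0–80 μmol/L) for 24, 48 or 72 h, alone or with modulators. CCK-8 reagent was then added, and optical density was read after a further 4 h. n = 3.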

[7] = system: EC9706 cells; test: CCK-8 cell proliferation assay, EC9706; format: cell-based, human; conditions: for IC50: Homo sapiens
Procedure, shortened: as §1

[8] = system: ECa109 cells; test: Clonogenic assay, ECa109; format: cell-based, human
Procedure, shortened: (§2)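 Cells in RPMI-1640 with 10% FBS at 37 °C, 5% CO2, seeded at 1 × 10³ cells/well in 6-well plates. Exposed to test compound (0, 5, 10 μmol/L) and grown 7 days. Colonies rinsed with PBS three times, fixed in 4% paraformaldehyde for 20 min, stained with 1% crystal violet for 30 min, then counted. Three independent experiments.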

[9] = system: EC9706 cells; test: Clonogenic assay, EC9706; format: cell-based, human
Procedure, shortened: as §2

[10] = system: Het-1A cells; test: CCK-8 cell proliferation assay, Het-1A; format: cell-based; conditions: Homo sapiens
[11] = system: cleaved-caspase 9, BAX, BCL-2; test: Western blot of apoptotic markers in ESCC cells; format: cell-based, human; conditions: ECa109 and EC9706 cells, SFN 10 μmol/L, 0-24 h, Fig. 2B
Procedure, shortened: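 ECa109 and EC9706 cells were exposed to 10 μmol/L test compound for 0, 3, 6, 12 and 24 h. Equal protein (30 μg) was separated by SDS-PAGE and transferred to nitrocellulose. Membranes were blocked in 5% skimmed milk for 2 h at room temperature, given primary antibody overnight at 4 °C and secondary antibody for 2 h. Detection by ECL, bands quantified by densitometry, n = 3.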

[12] = system: ECa109 xenografts; test: ECa109 xenograft in nude mice, anti-tumor efficiency; format: in vivo, athymic BALB/c male nude mice; conditions: ECa109 xenograft tumors, Fig. 7D
Procedure, shortened: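 Male athymic BALB/c nude mice (4–6 weeks old, acclimatised 1 week) received 1 × 10^7 ECa109 cells in 0.2 mL PBS subcutaneously into the right flank. At 90–120 mm3, mice were randomised (n = 5): saline, test compound 5 mg/kg, autophagy inhibitor 60 mg/kg, or combination, i.p. every other day for two weeks. Paraffin sections of fixed tumours were TUNEL-stained; brown positive cells were counted per 1500 tumour cells.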

[13] = system: mRFP-GFP-LC3 puncta (autophagosomes, autolysosomes); test: mRFP-GFP-LC3 adenovirus autophagy flux, confocal microscopy; format: cell-based, human; conditions: ECa109 and EC9706 cells, SFN 10 μmol/L or bafilomycin A1 100 nmol/L, 24 h, Fig. 3D
Procedure, shortened: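 ECa109 and EC9706 cells (3 × 10⁵/well) were infected with mRFP-GFP-LC3 adenovirus for 48 h, then replated on glass-bottom dishes at 1 × 10⁴ cells/well. Treated with 10 μmol/L test compound or 100 nmol/L bafilomycin A1 for 24 h, fixed in 4% paraformaldehyde for 20 min and imaged by confocal microscopy. Yellow (green+red) puncta were scored as autophagosomes and red as autolysosomes, n = 3.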

[14] = system: LC3, P62, NRF2, HO-1, BCL-2, BAX, cleaved-caspase 9; test: Western blot of tumor tissues from xenograft mice; format: in vivo, athymic BALB/c male nude mice; conditions: SFN 5 mg/kg, Fig. 7G
Procedure, shortened: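 Male athymic BALB/c nude mice, 4–6 weeks old, received 1 × 10⁷ ECa109 cells in 0.2 mL PBS s.c. in the right flank. […] Excised tumors were stored at −80 °C and immunoblotted (ECL detection), n = 3.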

[15] = organ weight/body weight × 100, xenograft mice, SFN 5 mg/kg, CQ 60 mg/kg i.p.

SMILES: CCN(CC)CCCC(C)Nc1ccnc2cc(Cl)ccc12 (stereo not shown) [CQ, chloroquine, reference compound]
- Effect on cell apoptosis [1]: no obvious effects on cell apoptosis
- Effect on cell apoptosis [2]: no obvious effects on cell apoptosis
- Expression of LC3B-II and P62 ([3]; CQ 20 μmol/L alone, Fig. 3C): promoted expression LC3B-II and P62
- Effect of CQ on SFN-induced NRF2 in nucleus ([4]; CQ 20 μmol/L combined with SFN 10 μmol/L, 48 h, Fig. 5F): markedly inhibited the activation of SFN to NRF2
- HCT ([5]; SFN 5 mg/kg, CQ 60 mg/kg i.p.): 43.05 ± 1.75%
- HGB ([5]; SFN 5 mg/kg, CQ 60 mg/kg i.p.): 140.67 ± 6.31 g/L
- MCH ([5]; SFN 5 mg/kg, CQ 60 mg/kg i.p.): 15.28 ± 0.28 pg
- MCHC ([5]; SFN 5 mg/kg, CQ 60 mg/kg i.p.): 326.67 ± 4.50 g/L
- MCV ([5]; SFN 5 mg/kg, CQ 60 mg/kg i.p.): 50.10 ± 0.78 fL
- MPV ([5]; SFN 5 mg/kg, CQ 60 mg/kg i.p.): 6.52 ± 0.13 fL
- PLT ([5]; SFN 5 mg/kg, CQ 60 mg/kg i.p.): 941.00 ± 45.99 × 10^9/L
- RBC ([5]; SFN 5 mg/kg, CQ 60 mg/kg i.p.): 8.60 ± 0.38 × 10^12/L
- RDW ([5]; SFN 5 mg/kg, CQ 60 mg/kg i.p.): 16.38 ± 0.08%
- WBC ([5]; SFN 5 mg/kg, CQ 60 mg/kg i.p.): 4.71 ± 0.99 × 10^9/L
- Toxicity to nude mice (overall) [5]: no obvious toxicity

SMILES: Cc1ccccc1C(=O)N1CCc2cc(-c3nc(NC(=O)Cc4ccc5c(c4)OCO5)sc3C)ccc21 [ML385, reference compound]
- Effect on cell viability (CCK-8) ([6]; ECa109, ML385 0-200 μmol/L, 48 and 72 h, Fig. 4E): significantly inhibited cell viability
- Effect on cell viability (CCK-8) ([7]; EC9706, ML385 0-200 μmol/L, 48 and 72 h, Fig. 4E): significantly inhibited cell viability
- Effect on colony formation ([8]; ECa109, ML385, 7 days, Fig. 4F): significantly inhibited cell viability and colony formation
- Effect on colony formation ([9]; EC9706, ML385, 7 days, Fig. 4F): significantly inhibited cell viability and colony formation
- Expression of LC3B-II and P62 ([3]; ML385 20 μmol/L alone, Fig. 4D): inhibited LC3B-II and promoted P62 expression
- Expression of NRF2 and HO-1 ([4]; ML385 5-30 μmol/L, Fig. 4C): decreased expression of NRF2 and HO-1 in a dose-dependent manner

SMILES: C[S+]([O-])CCCCN=C=S (stereo not shown) [SFN, Sulforaphane]
- IC50 ([6]; ECa-109, 24 h): 47.4 ± 1.68 µM
- IC50 ([6]; ECa-109, 48 h): 20.8 ± 1.32 µM
- IC50 ([6]; ECa-109, 72 h): 15.2 ± 1.18 µM
- IC50 ([7]; EC9706, 24 h): 75.3 ± 1.88 µM
- IC50 ([7]; EC9706, 48 h): 41 ± 1.7 µM
- IC50 ([7]; EC9706, 72 h): 17.5 ± 1.24 µM
- IC50 ([10]; 48 h): 34.1 ± 1.53 µM
- IC50 ([10]; 72 h): 21.3 ± 1.33 µM
- Effect on colony formation ([8]; ECa109, SFN 5 and 10 μmol/L, 7 days, Fig. 1C): significantly inhibited the colony formation
- Effect on colony formation ([9]; EC9706, SFN 5 and 10 μmol/L, 7 days, Fig. 1C): significantly inhibited the colony formation
- Level of cleaved-caspase 9 [11]: increased the levels of cleaved-caspase 9 in a time-dependent manner
- Expression of LC3B-II and P62 ([3]; SFN 10 μmol/L, 0-24 h, Fig. 3A): increased LC3B-II and decreased P62
- Expression of ATG3, ATG5 and ATG7 ([3]; SFN 10 μmol/L, 0-24 h, Fig. 4A): no changes
- Expression of NRF2 in nucleus ([4]; SFN 5 and 10 μmol/L, Fig. 4B): increased the expression of NRF2 in nucleus
- TUNEL positive cells in tumor tissue compared with control [12]: large number of TUNEL positive cells
- HCT ([5]; SFN 5 mg/kg, CQ 60 mg/kg i.p.): 42.62 ± 4.07%
- HGB ([5]; SFN 5 mg/kg, CQ 60 mg/kg i.p.): 139.00 ± 13.78 g/L
- MCH ([5]; SFN 5 mg/kg, CQ 60 mg/kg i.p.): 15.20 ± 0.65 pg
- MCHC ([5]; SFN 5 mg/kg, CQ 60 mg/kg i.p.): 326.17 ± 3.82 g/L
- MCV ([5]; SFN 5 mg/kg, CQ 60 mg/kg i.p.): 49.62 ± 0.55 fL
- MPV ([5]; SFN 5 mg/kg, CQ 60 mg/kg i.p.): 6.62 ± 0.17 fL
- PLT ([5]; SFN 5 mg/kg, CQ 60 mg/kg i.p.): 867.83 ± 134.68 × 10^9/L
- RBC ([5]; SFN 5 mg/kg, CQ 60 mg/kg i.p.): 8.59 ± 0.83 × 10^12/L
- RDW ([5]; SFN 5 mg/kg, CQ 60 mg/kg i.p.): 16.18 ± 0.08%
- WBC ([5]; SFN 5 mg/kg, CQ 60 mg/kg i.p.): 4.18 ± 0.48 × 10^9/L
- Relative organ weight, heart [5, 15]: 0.63 ± 0.13%
- Relative organ weight, left kidney [5, 15]: 0.84 ± 0.19%
- Relative organ weight, liver [5, 15]: 6.74 ± 0.35%
- Relative organ weight, lung [5, 15]: 0.72 ± 0.19%
- Relative organ weight, right kidney [5, 15]: 0.98 ± 0.17%
- Relative organ weight, spleen [5, 15]: 0.79 ± 0.14%
- Toxicity to nude mice (overall) [5]: no obvious toxicity
- Fluorescent puncta (yellow = autophagosomes, red = autolysosomes) [13]: many yellow puncta and red puncta
- LC3B-II and P62 expression in tumors compared to control [14]: increased of LC3B-Ⅱ and decreased P62 expression

SMILES: COC(=O)C[C@H](NC(=O)[C@H](C)NC(=O)[C@@H](NC(=O)OCc1ccccc1)C(C)C)C(=O)CF [Z-VAD-FMK, reference compound] (Cbz-Val-Ala-Asp(OMe)-CH2F)
- Effect on cell proliferation (CCK-8) ([6]; ECa109, Z-VAD-FMK 20 μmol/L alone, 48 h, Fig. 2C): no obvious effects on cell proliferation
- Effect on cell proliferation (CCK-8) ([7]; EC9706, Z-VAD-FMK 20 μmol/L alone, 48 h, Fig. 2C): no obvious effects on cell proliferation

SMILES: CO/C1=C\C(C)=C\[C@@H](C)[C@@H](O)[C@@H](C)C/C(C)=C/C=C/[C@H](OC)[C@@H]([C@@H](C)[C@@H](O)[C@H](C)[C@@]2(O)C[C@@H](O)[C@H](C)[C@@H](C(C)C)O2)OC1=O [bafilomycin A1, reference compound]
- Fluorescent puncta (yellow = autophagosomes, red = autolysosomes) [13]: many yellow puncta
